The values that follow come from ChEMBL document CHEMBL1122307, “Mitomycin C and porfiromycin analogues with substituted ethylamines at position 7” (J Med Chem, 1983).

Where “and” joins values, the source holds several entries; their conditions need not be identical. Equal entries are not always repeated.

The nature of data set [1]: Partition coefficient (logP). To be noted: octanol/water. The format is physicochemical.
The subject of data set [2] is B16. Nature of the data set: (§1) Median survival time (% T/C) after ip administration in B-16 melanoma in mice (dose mg/kg/day). The class given is functional, Mus musculus. In a few lines: (§2)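 B-16 melanoma in mice, run by the standard NCI protocol. Drug given ip on days 1, 4 and 7, ten mice per dose. Read-outs were median survival time as % T/C of controls and average body-weight change in g.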

Data set [3] concerns B16. The data set is described as follows: (§3) Average weight change after ip administration in B-16 melanoma in mice (dose mg/kg/day). The format is functional, Mus musculus. In a few lines: as §2
Data set [4] concerns B16. The data set is described as follows: Average weight change after ip administration of in B-16 melanoma in mice (dose mg/kg/day). The format is functional, Mus musculus. In a few lines: as §2
In data set [5] the test system is L1210. The data set is described as follows: Maximum % T/C against L-1210 leukemia cells in mice. The class given is functional, Mus musculus. In a few lines:
(§4)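 L-1210 leukemia in mice, run by the standard NCI protocol with one dose on day 1. % T/C is based on survival. Repeated assays are reported as both values.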

Data set [6] relates to L1210. Nature of the data set: Minimum effective dose required for antitumor activity against L-1210 leukemia cells in mice. The format is functional. As to conditions: Mus musculus, read-out: MED. In a few lines:
as §4

The subject of data set [7] is L1210. The data set is described as follows: Optimal dose required for antitumor activity L-1210 leukemia cells in mice. The format is functional, Mus musculus. An outline of the steps:
as §4

Data set [8] concerns P388. The data set is described as follows: Maximum % T/C against P-388 murine leukemia cells in mice. The class given is functional, Mus musculus. In a few lines:
(§5)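 P-388 ascites leukemia, 10⁶ cells implanted ip in female CDF₁ mice. Six mice per dose, with 10 saline-injected controls. A six-mouse mitomycin C group was run at each dose in the same experiment. % T/C = median survival time treated/control × 100 at the optimal dose. MED is the lowest dose giving T/C ≥ 125.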

For data set [9], the system named is P388. Nature of the data set: Maximum % T/C with mitomycin C against P-388 murine leukemia cells in mice. The class given is functional, Mus musculus. In a few lines:
as §5

The subject of data set [10] is P388. The data set is described as follows: Optimal dose required for antitumor activity against P-388 murine leukemia cells in mice. The class given is functional, Mus musculus. An outline of the steps: as §5
The subject of data set [11] is P388. Nature of the data set: Minimum effective dose required for antitumor activity against P-388 murine leukemia cells. The class given is functional. As to conditions: Mus musculus, read-out: MED. An outline of the steps:
as §5

A short description of data set [12]: Therapeutic ratio as optimal dose/minimal effective dose. The class given is ADME. To be noted: mouse, p388; read-out: TR.
In data set [13] the test system is B16. Described as §1. The format is functional, Mus musculus. In a few lines:
as §2
The source holds these as a separate data set.

Data set [14] relates to B16. Described as §3. The format is functional, Mus musculus. An outline of the steps:
as §2
This is another data set of the same source.

In data set [15] the test system is P388. The data set is described as follows: Leukopenia % change in WBC at optimal dose on 3rd day. The class given is functional, Mus musculus.
Data set [16] relates to B16. Nature of the data set: Average weight change after ip administration inB-16 melanoma in mice (dose mg/kg/day). The class given is functional, Mus musculus. In a few lines: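 Mice bearing B-16 melanoma were tested under the standard NCI protocol at Arthur D. Little. Compound was injected ip on days 1, 4 and 7, with ten mice per dose. Average body-weight change is reported in g. Alongside it, median survival time was given as % T/C and cures as tumor-free survivors on day 45.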

Data set [17] deals with B16. The description is as §1. The class given is functional. In a few lines: as §2
Data set [18] concerns B16. The description is as §1. The class given is functional. An outline of the steps: as §2
This is another data set of the same source.

In data set [19] the test system is B16. The data set is described as follows: Tumor free survivors on 45th day after ip administration in B-16 melanoma in mice (dose mg/kg/day); 0.
Data set [20] relates to B16. Nature of the data set: Tumor free survivors on 45th day after ip administration of in B-16 melanoma in mice (dose mg/kg/day); 0.

Take `CCSCC/N=C1/C(=O)C2=C(C(O)=C1C)N1C[C@H]3N[C@H]3C1(OC)[C@H]2COC(N)=O` (some centres undefined): the logP in data set [1] worked out at 1.66. The T/C in data set [2] is 190% and 175% and 144%; in [5], 141%; in data set [8], 205%; in data set [9] it was 268%. Further, the Average weight change in [3] was -1.2 g and -0.8 g; in [4], -1.7 g. For the same molecule, the minimal effective dose in [6] is 12 mg/kg; in data set [11], 1.6 mg/kg. The Dose in [7] was 24 mg/kg; in data set [10], 12.8 mg/kg. In [12], the selectivity ratio turned out to be 8.

`COC12[C@@H]3N[C@@H]3CN1C1=C(C(=O)/C(=N/CCS)C(C)=C1O)[C@@H]2COC(N)=O` (some centres undefined) registered a logP in [1] of 0.63. In addition, the T/C in data set [13] is reported as 190%; in data set [2] it was 218%; in data set [5] it was 168%; in data set [8] it was 313%; in data set [9], 181%. Moreover, the Average weight change in data set [3] and in [14] was -0.5 g throughout. Further, the minimal effective dose in [6] is 1.6 mg/kg; in [11], 0.2 mg/kg. The results for the Dose in data set [7] and in [10] were 9.6 mg/kg and 12.8 mg/kg, respectively. The “Change in WBC” value in [15] is -35%. Moreover, the selectivity ratio in data set [12] stood at 64.

Molecule `COCC/N=C1/C(=O)C2=C(C(O)=C1C)N1C[C@H]3N[C@H]3C1(OC)[C@H]2COC(N)=O` (some centres undefined) had a logP in data set [1] of -0.12. In addition, the T/C in data set [2] was 190%; in data set [5] it was 143%; in data set [8] it was 205%; in [9] it was 268%. Further, the figures for the Average weight change in data set [3], in data set [14] and in data set [4] were -0.4 g, -1.7 g and -2 g, respectively. In addition, the minimal effective dose in [6] turned out to be 6 mg/kg; in data set [11] it was 0.8 mg/kg. Also, the Dose in data set [7] came to 12 mg/kg; in data set [10], 12.8 mg/kg. Moreover, the “Change in WBC” value in data set [15] is reported as -57%. For the same molecule, in data set [12], the selectivity ratio was 16.

As for `CO[C@@]12[C@H](COC(N)=O)C3=C(C(=O)C(C)=C(N)C3=O)N1C[C@@H]1N[C@@H]12` [MITOMYCIN], the Average weight change is -1.1 g in data set [3], -0.7 g in data set [16] and -2.2 g in data set [4]. Moreover, the T/C in data set [17] was 190%; in data set [18], 160% and 127%; in data set [5], 124%; in [8] it was 161%. Also, in [6], the minimal effective dose is 3 mg/kg. The Dose in data set [7] worked out at 3 mg/kg; in [10], 3.2 mg/kg. Moreover, the “Change in WBC” value in [15] is given as -42%. Moreover, in [12], the selectivity ratio was 16. Moreover, the Cures in data set [19] and in [20] was 0 each time.

Usually logP stands for a log measure of how a compound divides between an organic and an aqueous phase. By T/C is commonly meant the result in the treated group divided by that in the control group, in per cent.
